Results reported in ChEMBL document CHEMBL1145070, “Potent, small-molecule inhibitors of human mast cell tryptase. Antiasthmatic action of a dipeptide-based transition-state analogue containing a benzothiazole ketone” (J Med Chem, 2003).
The source made the active and inactive calls.

How the values were obtained:
Tryptase beta-1 [1] = target: T1, Tryptase beta-1 (Homo sapiens, UniProt Q15661); assay: In vitro inhibition of human Tryptase beta.
Target sequence in this assay (Q15661 whole entry): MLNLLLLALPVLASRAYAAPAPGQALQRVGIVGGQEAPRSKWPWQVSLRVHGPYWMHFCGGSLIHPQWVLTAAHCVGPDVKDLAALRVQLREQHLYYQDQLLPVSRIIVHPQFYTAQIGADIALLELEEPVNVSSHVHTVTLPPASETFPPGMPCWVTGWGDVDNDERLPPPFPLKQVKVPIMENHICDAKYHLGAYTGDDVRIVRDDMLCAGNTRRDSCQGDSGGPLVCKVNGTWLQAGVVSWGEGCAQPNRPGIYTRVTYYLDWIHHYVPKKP

[2] = tested on: Cationic trypsin (Bos taurus); assay: Beta-Trypsin inhibitory activity of compound was determined; NA= not active (<10% inhibition at 100 uM)
Tryptase beta-1 [3] = target: T1, Tryptase beta-1; assay: Inhibitory activity of compound was determined against human Tryptase beta; NA= not active (<10% inhibition at 100 uM)
Procedure, shortened: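 β-Tryptase chromogenic assay, with absorbance read at 405 nm at 37 °C for 30 min after enzyme addition. […] Percent inhibition came from initial slopes versus the no-inhibitor control, fitted with a four-parameter logistic model.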
Target sequence in this assay (Q15661 31-275 limits assumed): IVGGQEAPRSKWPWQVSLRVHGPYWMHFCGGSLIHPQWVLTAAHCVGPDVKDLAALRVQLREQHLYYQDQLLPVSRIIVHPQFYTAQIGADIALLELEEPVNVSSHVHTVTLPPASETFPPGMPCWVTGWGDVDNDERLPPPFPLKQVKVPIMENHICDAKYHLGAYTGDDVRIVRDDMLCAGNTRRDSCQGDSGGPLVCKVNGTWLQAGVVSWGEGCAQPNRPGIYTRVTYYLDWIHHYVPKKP

[4] = tested on: Cationic trypsin (Bos taurus); assay: Ratio of Ki value of bovine trypsin to that of Ki value of tryptase
[5] = Ratio of Ki value kallikrein to that of Ki value of tryptase
[6] = target: Thrombin & trypsin (Homo sapiens) (UniProt P00734+P07477+P07478+P35030); assay: Ratio of Ki value thrombin to that of Ki value of tryptase; format: protein assay
[7] = Ratio of Ki value plasmin to that of Ki value of tryptase
Tryptase beta-1 [8] = target: T1, Tryptase beta-1; assay: Inhibitory activity of compound was determined against human Tryptase beta
Target sequence in this assay (Q15661 whole entry): as the sequence (Q15661 whole entry) above

SMILES	Ki (Tryptase beta-1 [1])	further results
CC(=O)N1CCC[C@H]1C(=O)N[C@@H](CCCN=C(N)N)C(=O)c1nc2ccccc2s1	19 nM	
CC(=O)N1CC(=O)C[C@H]1C(=O)N[C@@H](CCCN=C(N)N)C(=O)c1nc2ccccc2s1	73 nM	
CC(=O)NCC(=O)N[C@@H](CCCN=C(N)N)C(=O)c1nc2ccccc2s1	470 nM	
N=C(N)NCCCCC(=O)c1nc2ccccc2s1		NA [2]: inactive; NA (Tryptase beta-1 [3]): inactive
N=C(N)NCCC[C@H](NC(=O)c1ccc2ccccc2c1O)C(=O)N1CCCC1C(N)=O (some centres undefined)	330 nM	Selectivity [4]: 0.5; Selectivity [5]: > 3000; Selectivity [6]: 1.3; Selectivity [7]: > 3000
CC(=O)N1CC=C[C@H]1C(=O)N[C@@H](CCCN=C(N)N)C(=O)c1nc2ccccc2s1	38 nM	
CC(=O)N1C[C@H](O)C[C@H]1C(=O)NC(CCCN)C(=O)c1nc2ccccc2s1 (some centres undefined)	90 nM	
CN[C@H](Cc1ccccc1)C(=O)N1CCC[C@H]1C(=O)N[C@@H](CCCN=C(N)N)C(=O)c1nc2ccccc2s1	6.5 nM	
CC(=O)N1C[C@H](O)C[C@H]1C(=O)NC(CCCN=C(N)N)C(=O)c1nccs1 (some centres undefined)	180 nM	
COS(=O)(=O)N1CCC[C@H]1C(=O)N[C@@H](CCCN=C(N)N)C(=O)c1nc2ccccc2s1	33 nM	
CC(=O)N1CC[C@H]1C(=O)N[C@@H](CCCN=C(N)N)C(=O)c1nc2ccccc2s1	20 nM	
CC(=O)N1CCC[C@@H]1C(=O)N[C@@H](CCCN=C(N)N)C(=O)c1nc2ccccc2s1	14000 nM	IC50 (Tryptase beta-1 [8]): 2 nM
CC(=O)N[C@@H](CC(C)C)C(=O)N[C@@H](CCCN=C(N)N)C(=O)c1nc2ccccc2s1	41 nM	
N=C(N)c1ccc2nc(Cc3nc4ccc(C(=N)N)cc4[nH]3)[nH]c2c1	140 nM	
N=C(N)NCCCC(NC(=O)C1CCCC1)C(=O)c1nc2ccccc2s1 (centres undefined)	88 nM	
CC(=O)N1C[C@H](O)C[C@H]1C(=O)N[C@@H](CCCNC(=N)N)C(=O)c1nc2ccccc2s1 (stereo in doubt; (2S) 6)	10 nM	
CC(=O)N1CCC[C@H]1C(=O)NC(CCCN=C(N)N)C(O)c1nc2ccccc2s1 (some centres undefined)		NA [2]: inactive; NA (Tryptase beta-1 [3]): inactive
CCCC(NC(=O)[C@@H]1C[C@@H](O)CN1C(C)=O)C(=O)c1nc2ccccc2s1 (some centres undefined)		NA [2]: inactive; NA (Tryptase beta-1 [3]): inactive
N=C(N)NCCC[C@H](NC(=O)[C@@H]1CCCN1Cc1ccccc1)C(=O)c1nc2ccccc2s1	250 nM	
CC(=O)N1C[C@H](O)C[C@H]1C(=O)N[C@@H](CCCNC(=N)N)C(=O)c1nc2ccccc2s1	22 nM	
CC(=O)N1C[C@H](O)C[C@H]1C(=O)N[C@@H](CCCNC(=N)N)C(=O)c1nc2ccccc2s1 (stereo in doubt; (2R) 6)	380 nM	
